For three compounds, IC50 results are on record in ChEMBL document CHEMBL1136224, “De novo synthesis of two new cytotoxic tiazofurin analogues with modified sugar moieties” (Bioorg Med Chem Lett, 2003).

Structures are written as SMILES. Some results are limits rather than exact numbers.

What all share (assay type): functional, cell-based
What all share (settings): Homo sapiens

The test system of assay [1] is HT-29. Briefly: Concentration required to inhibit HT-29 cell growth. The method in brief:
(§1)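 MTT assay after 24 h incubation with compound, top tested concentration 1000 µM. IC50 = concentration giving 50% inhibition of cell growth relative to untreated control. Human lines: myelogenous leukaemia K562, promyelocytic leukaemia HL60, colon adenocarcinoma HT29, breast adenocarcinoma MCF7, normal foetal lung MRC-5.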

Assay [2] deals with MCF7. The experiment in a line: Concentration required to inhibit MCF-7 cell growth. The method in brief: as §1
The subject of assay [3] is MRC5. Briefly: Concentration required to inhibit MRC-5 cell growth. The method in brief: as §1
Assay [4] relates to K562. Briefly: Concentration required to inhibit K562 cell growth. The method in brief:
as §1

For assay [5], the system named is HL-60. Briefly: Concentration required to inhibit HL-60 cell growth. Summed up:
as §1

The term IC50 denotes the midpoint of a concentration-inhibition curve. A low value points to higher potency.

For `NC(=O)c1csc([C@@H]2O[C@H](CO)[C@@H](F)[C@H]2O)n1`, the IC50 in assay [1] was 0.91 µM; in assay [2] it was > 1000 µM; in assay [3], > 1000 µM; in assay [4], 96.6 µM; in assay [5], 10.5 µM.

Take `CC(=O)N[C@H]1[C@@H](O)[C@H](c2nc(C(N)=O)cs2)O[C@@H]1CO`: the IC50 in assay [1] was 1 µM; in assay [2], > 1000 µM; in assay [3], 89.7 µM; in assay [4] it was 0.095 µM; in assay [5], 1000 µM.

As to `NC(=O)c1csc([C@@H]2O[C@H](CO)[C@@H](O)[C@H]2O)n1` [TIAZOFURIN], the IC50 was 1.01 µM in assay [1]; 8.49 µM in assay [2]; 0.85 µM in assay [3]; 4.16 µM in assay [4]; 9.32 µM in assay [5].
